High-throughput results (PubChem)
The list is not random: actives were taken first. Their share in the collection is about 1.4%.
STAT1 blocker = STAT1 signaling inhibitors, primary screen, cell-based, HTS, luciferase reporter; NIH 3T3 STAT1-luciferase reporter, IFN-gamma, luminescence; inhibition, % at 5.5 µM; actives 0.35% (n = 200,000);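 active means inhibition above a set limit, the mean inhibition across all tested compounds plus 3 SD, cut at about 34% in these data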;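 further: 0% = IFN-gamma with DMSO and 100% = IFN-gamma with 300 µM nifuroxazide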
STAT3 inh-1 = IL-6 driven STAT3 reporter inhibitors, primary screen, U3A cells, luciferase, luminescence, MLSCN library. IL-6 STAT3-luciferase reporter; host cell line lacks STAT1. inhibition, % at 5.5 µM. actives 0.89% (n = 190,000). AID 862, 2007;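 active means inhibition above the mean inhibition across all screened compounds plus 3 SD, cut at about 44% in these data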;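 further: 0% = DMSO only wells and 100% = 100 µM nifuroxazide control wells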
STAT3 act = IL-6 driven STAT3 reporter potentiators, primary screen, U3A cells, luciferase, luminescence, MLSCN library. IL-6 STAT3-luciferase reporter; 100% = signal with IL-6 EC80 alone. activation (% of control), % at 5.6 µM. actives 0.91% (n = 190,000);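 active means activation above the screen-wide mean of compound activation plus 3 SD, cut at about 130% in these data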;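 further: 0% = background luminescence of wells with medium and substrate only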
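Detection: reporter luminescence signal / Assay system: STAT1-lacking human U3A cells, STAT3 luciferase reporter / Incubation: compound pre-incubation 1 h before IL-6, then 6 h stimulation at 37 °C / Control set: IL-6-only high control / Read-out: % activation relative to IL-6 control / Probe or stimulus: Interleukin-6, 33 ng/mL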
Platelet DG rel = inhibitors of platelet dense granule secretion, primary screen, cell-based, MLPCN, human platelets; human platelet-rich plasma, SFLLRN dense granule ATP release, luminescence; inhibition, %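 (compounds screened at 7.5 µM in platelet-rich plasma)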; actives 0.22% (n = 300,000); AID 1663, 2009;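 active means mean replicate score, as percent of positive control, at or above 50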
PERK inh = block of dimerizer-induced PERK translation repression, primary screen, PERK inhibitor project, CHO PERK-DD cells, SEAP luminescence, HTS; inhibition, % at 5.6 µM; actives 0.17% (n = 220,000); Eukaryotic translation initiation factor 2-alpha kinase 3 (Homo sapiens), Q9NZJ5; CHO PERK-DD fusion, SEAP luminescence translation reporter;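 active means inhibition above the mean inhibition of all tested compounds plus 3 SD, set separately per screening campaign, cut at about 2.9% in these data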;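 further: PERK kinase domain activated by AP20187 dimerizer at 100 nM; 0% = DMSO with dimerizer and 100% = rapamycin at 8.4 µM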
Target sequence (Q9NZJ5 whole entry, looked up, the tested form may be a part): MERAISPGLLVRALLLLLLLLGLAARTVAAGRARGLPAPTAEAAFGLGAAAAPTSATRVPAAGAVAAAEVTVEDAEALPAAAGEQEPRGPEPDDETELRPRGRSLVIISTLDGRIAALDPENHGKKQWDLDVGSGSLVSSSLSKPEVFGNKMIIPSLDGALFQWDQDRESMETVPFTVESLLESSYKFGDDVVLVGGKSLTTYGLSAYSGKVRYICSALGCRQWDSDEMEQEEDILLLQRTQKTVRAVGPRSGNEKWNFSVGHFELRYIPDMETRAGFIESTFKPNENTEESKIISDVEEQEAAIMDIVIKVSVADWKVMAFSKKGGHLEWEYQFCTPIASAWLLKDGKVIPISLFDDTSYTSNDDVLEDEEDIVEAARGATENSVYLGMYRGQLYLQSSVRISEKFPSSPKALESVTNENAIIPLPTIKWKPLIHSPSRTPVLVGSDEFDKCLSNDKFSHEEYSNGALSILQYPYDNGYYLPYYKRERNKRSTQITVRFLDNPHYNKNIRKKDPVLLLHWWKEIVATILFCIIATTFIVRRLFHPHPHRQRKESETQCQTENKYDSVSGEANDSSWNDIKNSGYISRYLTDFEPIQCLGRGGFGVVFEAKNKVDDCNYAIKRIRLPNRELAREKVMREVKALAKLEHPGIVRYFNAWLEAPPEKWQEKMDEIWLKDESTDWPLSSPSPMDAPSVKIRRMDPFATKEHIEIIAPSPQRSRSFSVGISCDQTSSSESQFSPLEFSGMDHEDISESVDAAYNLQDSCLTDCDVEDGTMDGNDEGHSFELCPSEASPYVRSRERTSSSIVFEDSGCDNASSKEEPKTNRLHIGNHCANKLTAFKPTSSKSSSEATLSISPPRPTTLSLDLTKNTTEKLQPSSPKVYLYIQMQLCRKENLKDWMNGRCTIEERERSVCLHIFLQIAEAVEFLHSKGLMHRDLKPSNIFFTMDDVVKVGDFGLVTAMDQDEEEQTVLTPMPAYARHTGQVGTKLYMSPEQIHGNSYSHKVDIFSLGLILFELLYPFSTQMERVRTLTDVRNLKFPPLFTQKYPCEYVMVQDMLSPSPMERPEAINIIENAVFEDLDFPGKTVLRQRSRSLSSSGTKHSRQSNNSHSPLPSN
STAT3 inh-2 = STAT3 reporter inhibitors, retest of hits, confirmation, U3A cells, luciferase, luminescence; shares compounds with STAT3 inh-1; IL-6 STAT3 luciferase reporter; cell line lacks STAT1; inhibition, % at 5.7 µM; actives 45% (n = 1,200);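 active means inhibition above the hit cutoff computed for the primary STAT3 screen, cut at about 44% in these data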;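 further: 0% = IL-6 plus DMSO and 100% = IL-6 plus nifuroxazide control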
NFkB inh STAT3ct = NF-kB reporter inhibitors in human cells, confirmation, counter-screen for STAT3 inhibitor project, cell-based, HEK293T, luciferase, TNF-alpha stimulus; shares compounds with STAT3 inh-1; TNF-alpha induced; inhibition, % at 5.7 µM; actives 36% (n = 1,200);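 active means inhibition above the mean of solvent-only control wells plus 3 SD, cutoff set per campaign, cut at about 13% in these data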;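 further: 0% = TNF-alpha with DMSO and 100% = TNF-alpha with MG high control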
STAT1 inh 2 = STAT1 reporter inhibitors, IFN-gamma induced, confirmation, counter-screen for STAT3 inhibitor project, cell-based, NIH 3T3, luciferase luminescence; shares compounds with STAT3 inh-1; NIH 3T3 STAT1-luciferase reporter; inhibition, % at 5.7 µM; actives 27% (n = 1,200);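 active means inhibition above the mean plus 3 SD of solvent-only control wells, limit set per screening run, cut at about 16% in these data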;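 further: 0% = DMSO with IFN-gamma and 100% = nifuroxazide control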
The depositor's hits bear a star; · = not tested or not shown.

SMILES | STAT1 blocker | STAT3 inh-1 | STAT3 act | Platelet DG rel | PERK inh | STAT3 inh-2 | NFkB inh STAT3ct | STAT1 inh 2
CN(C)C(=O)c1nc2ccc(Cl)cn2c1CN1CCCC(OCc2ccccc2)C1 (stereo not drawn) | 3.5 | 10.0 | 101.3 | 0.6 | 0.6 | · | · | ·
CCCCN(C)C(=O)c1cc2cc3ccc(OC)cc3nc2s1 | -14.5 | 49.9* | 61.6 | 1.1 | 0.7 | 16.7 | -18.3 | -106.1
Cc1ccc(NC(=O)N2CCc3ccccc32)cc1 | 11.2 | 55.7* | 55.8 | 33.5 | 0.6 | 19.0 | -2.9 | -93.0
Cc1ccccc1Nc1nc(N)nc(CN2CCN(C(=O)c3ccccc3)CC2)n1 | 2.4 | 4.0 | 96.6 | -9.8 | -0.5 | · | · | ·
Cc1cc(C(=O)CSc2nnc(N)s2)c(C)n1Cc1ccco1 | 15.6 | 46.3* | 62.7 | -0.4 | -0.2 | 7.0 | -9.5 | -68.7
Cc1cccc(-n2ncc3c(N4CCCC4)ncnc32)c1 | -8.7 | 66.7* | 44.6 | 5.7 | -1.0 | 29.3 | -12.8 | -80.2
COc1ccc(NC(=O)c2c(Nc3ccccc3)sc(C(=O)c3ccc(F)cc3)c2N)cc1 | 23.9 | 61.0* | 49.5 | 4.4 | -0.3 | 37.4 | 35.1* | 42.9*
CC(=O)N1CC=C2C(C#N)=C(N)C(C#N)(C#N)C(CCc3ccccc3)C2C1 (stereo not drawn) | -1.4 | -24.5 | 126.8 | 5.4 | 1.3 | · | · | ·
Cc1cc(=O)n2nc(N3CCCC(C(=O)NCc4ccccc4)C3)sc2n1 (stereo not drawn) | · | · | · | 69.2* | · | · | · | ·
CCCCOc1ncnc2c1[nH]c1ccccc12 | 21.7 | 50.1* | 58.9 | 15.4 | -1.3 | 36.4 | 19.1* | 25.0*
O=C(CSCc1ccccc1Br)N/N=C/c1ccccc1C(=O)O | -13.0 | 1.3 | 108.8 | -1.2 | 1.5 | · | · | ·
O=C1CC(Nc2ccc(N3CCOCC3)cc2)C(=O)N1Cc1ccccc1 (stereo not drawn) | 11.9 | 6.1 | 97.2 | 9.3 | 0.8 | · | · | ·
O=C(CN1C(=O)C(c2ccc(F)cc2)=NC12CCCC2)Nc1ccc(F)cc1 | 22.6 | 57.6* | 54.2 | -2.5 | -0.9 | 54.1* | 13.8* | 21.7*
CC(C)CC(=O)Nc1ccc(-c2cn3ccsc3n2)cc1 | -4.3 | 45.6* | 64.6 | · | -0.1 | 20.4 | -20.4 | -44.8
CCOC(=O)c1ccccc1-c1cn2cc(Cl)ccc2n1 | -1.6 | -16.4 | 112.9 | -13.7 | 0.2 | · | · | ·
COc1ccc(OCc2cccc(C(=O)O)c2)cc1 | · | · | · | 13.5 | · | · | · | ·
COc1ccc(/C(N)=N/OC(=O)c2cccc([N+](=O)[O-])c2C)cc1 | -12.0 | -31.4 | 133.8* | 2.9 | -0.4 | · | · | ·
O=C1c2ccccc2C(=O)C1c1nccc2ccccc12 | -23.1 | 62.5* | 51.3 | 9.4 | -0.1 | 4.4 | 48.9* | -26.0
C=CCc1cccc2cc(C(=O)O)c(=O)oc12 | 1.7 | -12.1 | 116.1 | -1.3 | -0.4 | · | · | ·
CC1CCC2C(=O)N(c3ccccc3OC(=O)c3ccccc3)C(=O)C2C1 (stereo not drawn) | 5.0 | 43.9* | 65.5 | -1.1 | 1.5 | 45.0* | 1.6 | 3.2
Cc1cc(C(=O)CSc2nnnn2-c2ccc(O)cc2)c(C)n1Cc1ccc2c(c1)OCO2 | 3.5 | -1.6 | 105.0 | -0.6 | 0.0 | · | · | ·
O=C(/C=C\Nc1ccc2c(c1)OCO2)c1cccs1 | 64.6* | 89.9* | 26.8 | 30.5 | 0.4 | · | · | ·
Cc1cc2nc(-c3ccc(NC(=O)C(C)C)cc3)oc2cc1C | -86.3 | 4.8 | 95.5 | 2.0 | -0.6 | · | · | ·
CCCCN(CC)C(=O)c1cc2cc3ccc(OC)cc3nc2o1 | -25.0 | -7.3 | 108.2 | 1.2 | 0.2 | · | · | ·
CC(C)CC1c2[nH]c3ccccc3c2CCN1CCCn1cccn1 (stereo not drawn) | 8.3 | -30.9 | 133.4* | -0.7 | -0.3 | · | · | ·
SMILES | STAT1 blocker | STAT3 inh-1 | STAT3 act | Platelet DG rel | PERK inh | STAT3 inh-2 | NFkB inh STAT3ct | STAT1 inh 2
COCCNC(=O)/C(C#N)=C/c1cc(C(C)C)c(OC)cc1C | -4.5 | 18.2 | 93.4 | 2.2 | 1.2 | · | · | ·
O=C(Nc1cc(Cl)ccn1)C1CCN(S(=O)(=O)c2cccs2)CC1 | 0.0 | 51.2* | 56.2 | -3.9 | -0.2 | 43.1 | 1.3 | -7.4
CC(C)n1cc(/C=N/Nc2ccc(C(=O)O)cc2)c2ccccc21 | · | · | · | 2.6 | · | · | · | ·
COc1ccc(C(=O)Nc2nc3ccccc3[nH]2)cc1 | · | · | · | -2.6 | · | · | · | ·
COc1cc(C=NCC2OCCc3ccccc32)cc(OC)c1 (stereo not drawn) | 5.0 | -3.8 | 101.2 | -6.3 | 0.4 | · | · | ·
N/C(=N\OC(=O)c1ccc(Cl)cc1)c1ccccn1 | 3.7 | 87.1* | 31.1 | 52.1* | 0.8 | 12.0 | -30.5 | -96.4
Cc1cc(C)n(-c2nc3ccccc3c(=O)n2OCC(=O)OCc2ccccc2)n1 | -4.9 | 10.3 | 98.7 | 13.3 | -1.4 | · | · | ·
CN(C)CCCN1C(=O)C2CCc3[nH]c4ccccc4c3C2C1=O (stereo not drawn) | 15.4 | 8.6 | 94.6 | -28.8 | -0.1 | · | · | ·
c1csc(-c2nc(CN3CCSCC3)cs2)c1 | · | · | · | 15.5 | 0.7 | · | · | ·
COc1cccc(C=Nc2ccc3c(c2)OCCO3)c1O | 0.0 | 49.0* | 62.6 | 27.6 | 0.5 | 3.8 | 2.8 | -13.2
O=C(NCCc1ccccc1)c1ccc2nccnc2c1 | 19.8 | 54.5* | 55.9 | -4.9 | 1.9 | 16.5 | -8.9 | -67.5
Cc1ccc(C(=O)n2c(=S)nc3ccccn32)cc1 | -54.9 | 49.6* | 62.0 | 22.4 | -0.2 | 13.6 | -31.3 | -179.6
O=C(Nc1ccc(Oc2cccnc2)cc1)c1cccc([N+](=O)[O-])c1 | -11.7 | 13.4 | 87.4 | 30.3 | -1.6 | · | · | ·
COc1ccc(NC(=O)c2sc(SCc3ccccc3)nc2N)cc1 | -9.3 | 9.6 | 95.0 | 3.5 | 1.0 | · | · | ·
c1ccc(C2=NNC(=NC3CC3)SC2)cc1 | 26.9 | 74.3* | 41.8 | 31.5 | 1.2 | 37.7 | 11.9 | -16.9
Cn1c(SCCCC(=O)c2ccc(F)cc2)nnc1-c1ccncc1 | -3.0 | 6.5 | 97.7 | -2.6 | -0.2 | · | · | ·
O=C(NCCCN1CCOCC1)c1ccc(Br)cc1 | -5.8 | 52.9* | 56.3 | 1.9 | 0.0 | 4.7 | -8.1 | -13.2
COc1ccc(/C=N/N=C(\N)c2nonc2N)cc1 | 27.9 | 50.6* | 61.0 | 67.5* | 1.7 | 28.4 | -10.4 | -116.5
CC(C)CC(=O)Nc1ccc2oc(-c3ccncc3)nc2c1 | -21.0 | 20.5 | 88.7 | 1.9 | 0.4 | · | · | ·
Cc1ccc(CNS(=O)(=O)c2ccc(C(F)(F)F)cc2)n1C | · | · | · | -2.4 | 1.9 | · | · | ·
CC(=O)Nc1ccc(S(=O)(=O)Nc2nc3ccccc3nc2N2CCCCCC2)cc1 | 1.2 | -3.1 | 104.8 | -4.5 | 1.1 | · | · | ·
